Test results published in PMC3983340 (Journal of Medicinal Chemistry, 2014).

Columns and labels:
[1] = system: C. albicans (strain SC5314); assay: Antifungal activity; type: cell-based
In short: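 SC5314 from −80 °C glycerol stock streaked on YM agar (37 °C, 48 h); colonies cultured in glucose–salt–biotin medium, pH 7.1, at 25 °C for 18 h (also printed as 30 °C, 24–36 h). Diluted to 1 × 10^5–1 × 10^6 cells/mL in GSB over test compound in DMSO (1 μL per 100 μL). Alamar Blue added after 24 h; MIC from absorbance-maximum shift 570→600 nm. Amphotericin B, itraconazole controls.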

[2] = target: T1, C. glabrata DHFR (CgDHFR) (Candida glabrata, UniProt Q6FPH0); assay: DHFR enzyme inhibition; type: biochemical
T1 sequence (Q6FPH0 1-217): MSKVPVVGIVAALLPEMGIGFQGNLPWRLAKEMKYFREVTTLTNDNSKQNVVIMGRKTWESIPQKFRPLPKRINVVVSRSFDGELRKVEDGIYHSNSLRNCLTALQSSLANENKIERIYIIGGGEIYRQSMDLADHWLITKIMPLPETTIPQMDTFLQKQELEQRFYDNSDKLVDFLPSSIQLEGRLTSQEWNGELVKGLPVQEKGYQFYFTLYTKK

Row | SMILES | MIC C. albicans in the presence of 0.01% Triton X-100 [1] | IC50 [2] [nM]
1 | COc1ccc(-c2ccccc2)cc1C(C)C#Cc1c(C)nc(N)nc1N (stereo not drawn) [Compound 2] | do inhibit the growth of C. albicans | –
2 | CCc1nc(N)nc(N)c1C#CC(C)c1cc(OC)cc(-c2ccncc2)c1 (stereo not drawn) [Compound 1] | – | 89
3 | CCc1nc(N)nc(N)c1C#CC(C)c1ccc(-c2ccc(C)cc2)nc1 (stereo not drawn) [Compound 47, 6-Ethyl-5-[3-(6-p-tolyl-pyridin-3-yl)-but-1-ynyl]-pyrimidine-2,4-diamine] | not significantly changed | –
